Assay results from ChEMBL document CHEMBL5303300, “EUbOPEN Chemogenomics Library - Multiplex” (2023).
Values joined by “and” are separate entries in the source; they are usually repeats but may differ in a detail not shown here. Equal values may be shown once.

Test system: Fibroblast
Assay: Multiplex assay against human fibroblast
Format: toxicity, cell-based
Conditions: number of replicates 2
Summary of the method: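 Cells were classed with CellPathfinder machine-learning gating, first as Hoechst high-intensity objects or normal cells, then (normal cells) as healthy, pyknosed or fragmented nuclei, and finally (pyknosed cells) as mitotic or apoptotic. Staining of live cells at seeding used Hoechst33342, BioTracker Green Microtubule Cytoskeleton Dye, MitoTracker Red and Annexin V Alexa Fluor 680, with imaging on a CQ1 microscope at 37°C and 5% CO2 after compound addition. Tubulin, mitochondrial-mass and membrane-permeability phenotypes are per cents of healthy-nucleus cells.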

[1] = 12 h, 1 µM, compound concentration 1 uM
[2] = 12 h, 10 µM, compound concentration 10 uM
[3] = 24 h, 1 µM, compound concentration 1 uM
[4] = 24 h, 10 µM, compound concentration 10 uM
[5] = 48 h, 1 µM, compound concentration 1 uM
[6] = 48 h, 10 µM, compound concentration 10 uM

COc1cc(C(=O)NC2CCN(C)CC2)ccc1Nc1ncc(C(F)(F)F)c(NCc2ccc(C)cc2N(C)S(C)(=O)=O)n1.O=CO.O=CO
Population Apoptotic (%) [1]: 44% and 53% | Population Fragmented Nuclei (%) [1]: 24% and 14% | Population Healthy Nuclei (%) [1]: 64% and 61% | Population Hoechst High Intensity Objects (%) [1]: 1% and 0% | Population Membrane Permeable-Phenotype (%) [1]: 8% and 11% | Population Mitochondria Different-Phenotype (%) [1]: 3% and 4% | Population Mitotic Cells (%) [1]: 55% and 46% | Population Normal (%) [1]: 98% and 100% | Population Pyknosed Nuclei (%) [1]: 10% and 24% | Population Tubulin-Different-Phenotype (%) [1]: 64% and 46% | Total Cell Count [1]: 277 and 215 | Population Apoptotic (%) [2]: 63% and 46% | Population Fragmented Nuclei (%) [2]: 6% and 16% | Population Healthy Nuclei (%) [2]: 27% and 55% | Population Hoechst High Intensity Objects (%) [2]: 0% | Population Membrane Permeable-Phenotype (%) [2]: 6% and 8% | Population Mitochondria Different-Phenotype (%) [2]: 15% | Population Mitotic Cells (%) [2]: 36% and 53% | Population Normal (%) [2]: 100% and 99% | Population Pyknosed Nuclei (%) [2]: 66% and 27% | Population Tubulin-Different-Phenotype (%) [2]: 67% and 69% | Total Cell Count [2]: 168 and 259 | Population Apoptotic (%) [3]: 63% and 64% | Population Fragmented Nuclei (%) [3]: 21% and 17% | Population Healthy Nuclei (%) [3]: 70% and 66% | Population Hoechst High Intensity Objects (%) [3]: 1% and 0% | Population Membrane Permeable-Phenotype (%) [3]: 4% and 6% | Population Mitochondria Different-Phenotype (%) [3]: 9% and 6% | Population Mitotic Cells (%) [3]: 36% and 35% | Population Normal (%) [3]: 98% and 100% | Population Pyknosed Nuclei (%) [3]: 8% and 16% | Population Tubulin-Different-Phenotype (%) [3]: 53% and 38% | Total Cell Count [3]: 268 and 243 | Population Apoptotic (%) [4]: 94% and 92% | Population Fragmented Nuclei (%) [4]: 5% and 12% | Population Healthy Nuclei (%) [4]: 9% and 16% | Population Hoechst High Intensity Objects (%) [4]: 0% and 1% | Population Mitochondria Different-Phenotype (%) [4]: 23% and 62% | Population Mitotic Cells (%) [4]: 5% and 7% | Population Normal (%) [4]: 99% and 98% | Population Pyknosed Nuclei (%) [4]: 85% and 70% | Population Tubulin-Different-Phenotype (%) [4]: 84% and 77% | Total Cell Count [4]: 135 and 166 | Population Apoptotic (%) [5]: 94% and 90% | Population Fragmented Nuclei (%) [5]: 27% and 25% | Population Healthy Nuclei (%) [5]: 66% and 65% | Population Hoechst High Intensity Objects (%) [5]: 0% | Population Membrane Permeable-Phenotype (%) [5]: 6% and 5% | Population Mitochondria Different-Phenotype (%) [5]: 5% and 2% | Population Mitotic Cells (%) [5]: 5% and 9% | Population Normal (%) [5]: 99% | Population Pyknosed Nuclei (%) [5]: 6% and 8% | Population Tubulin-Different-Phenotype (%) [5]: 43% and 20% | Total Cell Count [5]: 267 and 253 | Population Apoptotic (%) [6]: 97% and 96% | Population Fragmented Nuclei (%) [6]: 27% and 31% | Population Healthy Nuclei (%) [6]: 16% and 15% | Population Hoechst High Intensity Objects (%) [6]: 0% | Population Membrane Permeable-Phenotype (%) [6]: 31% and 30% | Population Mitochondria Different-Phenotype (%) [6]: 9% and 26% | Population Mitotic Cells (%) [6]: 2% and 3% | Population Normal (%) [6]: 100% | Population Pyknosed Nuclei (%) [6]: 56% and 53% | Population Tubulin-Different-Phenotype (%) [6]: 81% and 78% | Total Cell Count [6]: 132 and 153

CN1CCN(c2ccc(-n3cc(-c4ccncc4OCC4CCNCC4)cn3)cc2)CC1
Population Apoptotic (%) [1]: 44% | Population Fragmented Nuclei (%) [1]: 13% and 12% | Population Healthy Nuclei (%) [1]: 58% and 71% | Population Hoechst High Intensity Objects (%) [1]: 0% | Population Membrane Permeable-Phenotype (%) [1]: 3% and 8% | Population Mitochondria Different-Phenotype (%) [1]: 2% and 0% | Population Mitotic Cells (%) [1]: 55% | Population Normal (%) [1]: 100% | Population Pyknosed Nuclei (%) [1]: 27% and 16% | Population Tubulin-Different-Phenotype (%) [1]: 15% and 14% | Total Cell Count [1]: 131 and 173 | Population Apoptotic (%) [2]: 38% and 75% | Population Fragmented Nuclei (%) [2]: 13% and 25% | Population Healthy Nuclei (%) [2]: 72% and 63% | Population Hoechst High Intensity Objects (%) [2]: 0% | Population Membrane Permeable-Phenotype (%) [2]: 2% and 4% | Population Mitochondria Different-Phenotype (%) [2]: 1% and 3% | Population Mitotic Cells (%) [2]: 61% and 25% | Population Normal (%) [2]: 100% | Population Pyknosed Nuclei (%) [2]: 14% and 10% | Population Tubulin-Different-Phenotype (%) [2]: 34% and 31% | Total Cell Count [2]: 179 and 182 | Population Apoptotic (%) [3]: 56% and 48% | Population Fragmented Nuclei (%) [3]: 13% and 14% | Population Healthy Nuclei (%) [3]: 58% and 68% | Population Hoechst High Intensity Objects (%) [3]: 0% | Population Membrane Permeable-Phenotype (%) [3]: 7% and 9% | Population Mitochondria Different-Phenotype (%) [3]: 2% and 1% | Population Mitotic Cells (%) [3]: 43% and 51% | Population Normal (%) [3]: 100% | Population Pyknosed Nuclei (%) [3]: 28% and 17% | Population Tubulin-Different-Phenotype (%) [3]: 17% and 13% | Total Cell Count [3]: 131 and 178 | Population Apoptotic (%) [4]: 39% and 47% | Population Fragmented Nuclei (%) [4]: 20% and 26% | Population Healthy Nuclei (%) [4]: 65% and 61% | Population Hoechst High Intensity Objects (%) [4]: 0% | Population Membrane Permeable-Phenotype (%) [4]: 8% and 5% | Population Mitochondria Different-Phenotype (%) [4]: 7% and 13% | Population Mitotic Cells (%) [4]: 60% and 52% | Population Normal (%) [4]: 100% | Population Pyknosed Nuclei (%) [4]: 14% and 11% | Population Tubulin-Different-Phenotype (%) [4]: 52% and 44% | Total Cell Count [4]: 189 and 192 | Population Apoptotic (%) [5]: 75% and 66% | Population Fragmented Nuclei (%) [5]: 21% and 16% | Population Healthy Nuclei (%) [5]: 61% and 72% | Population Hoechst High Intensity Objects (%) [5]: 0% | Population Membrane Permeable-Phenotype (%) [5]: 10% and 4% | Population Mitochondria Different-Phenotype (%) [5]: 1% and 0% | Population Mitotic Cells (%) [5]: 25% and 33% | Population Normal (%) [5]: 100% | Population Pyknosed Nuclei (%) [5]: 16% and 10% | Population Tubulin-Different-Phenotype (%) [5]: 17% and 10% | Total Cell Count [5]: 142 and 191 | Population Apoptotic (%) [6]: 76% and 73% | Population Fragmented Nuclei (%) [6]: 31% and 30% | Population Healthy Nuclei (%) [6]: 54% and 61% | Population Hoechst High Intensity Objects (%) [6]: 0% | Population Membrane Permeable-Phenotype (%) [6]: 2% and 4% | Population Mitochondria Different-Phenotype (%) [6]: 11% and 13% | Population Mitotic Cells (%) [6]: 23% and 26% | Population Normal (%) [6]: 99% and 100% | Population Pyknosed Nuclei (%) [6]: 14% and 7% | Population Tubulin-Different-Phenotype (%) [6]: 59% and 48% | Total Cell Count [6]: 212 and 189
